From ChEMBL document CHEMBL1149333, “Privileged scaffolds for blocking protein-protein interactions: 1,4-disubstituted naphthalene antagonists of transcription factor complex HOX-PBX/DNA” (Bioorg Med Chem Lett, 2004)
pIC50: −log10 of the molar value.

Legend:
[1] = Antagonistic activity against HOXA1-PBX1/DNA complex formation by electrophoretic mobility shift assay; assay type: functional
In short: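 Recombinant mouse HOXA1 192–288 and mouse/human PBX1 233–319 (2.5 ng each) preincubated 15 min at 4 °C in HEPES pH 7.9 binding buffer with 135 mM NaCl, poly dIdC and inhibitor in DMSO, then 30 min at ~22 °C with 32P-labeled Klenow-extended annealed oligonucleotide probe. Run on 4% polyacrylamide gel in TBE, autoradiographed; IC50 from averaged densitometry of multiple gels; screened initially at 300 μM.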

[2] = molecular target: POU domain, class 3, transcription factor 3 (Mus musculus) (UniProt P31361); test: Antagonistic activity against BRN1/DNA interaction by electrophoretic mobility shift assay
[3] = molecular target: POU domain, class 3, transcription factor 2 (Mus musculus) (UniProt P31360); test: Antagonistic activity against BRN2/DNA interaction by electrophoretic mobility shift assay
Chain of POU domain, class 3, transcription factor 2 (Mus musculus) (P31360 whole entry, looked up, the tested form may be a part): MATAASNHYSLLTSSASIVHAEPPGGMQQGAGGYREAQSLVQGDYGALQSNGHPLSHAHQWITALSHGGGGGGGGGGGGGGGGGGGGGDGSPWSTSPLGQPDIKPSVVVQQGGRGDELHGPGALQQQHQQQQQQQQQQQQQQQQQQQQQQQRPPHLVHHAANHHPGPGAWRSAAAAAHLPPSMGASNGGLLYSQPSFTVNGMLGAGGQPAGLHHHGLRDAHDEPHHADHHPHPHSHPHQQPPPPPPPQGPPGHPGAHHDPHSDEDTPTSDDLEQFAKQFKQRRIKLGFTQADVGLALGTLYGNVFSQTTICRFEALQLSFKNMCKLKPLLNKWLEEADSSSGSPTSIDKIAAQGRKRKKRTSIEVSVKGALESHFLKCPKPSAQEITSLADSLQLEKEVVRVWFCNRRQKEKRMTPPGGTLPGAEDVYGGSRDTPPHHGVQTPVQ

Chain of POU domain, class 3, transcription factor 3 (Mus musculus) (P31361 whole entry, looked up, the tested form may be a part): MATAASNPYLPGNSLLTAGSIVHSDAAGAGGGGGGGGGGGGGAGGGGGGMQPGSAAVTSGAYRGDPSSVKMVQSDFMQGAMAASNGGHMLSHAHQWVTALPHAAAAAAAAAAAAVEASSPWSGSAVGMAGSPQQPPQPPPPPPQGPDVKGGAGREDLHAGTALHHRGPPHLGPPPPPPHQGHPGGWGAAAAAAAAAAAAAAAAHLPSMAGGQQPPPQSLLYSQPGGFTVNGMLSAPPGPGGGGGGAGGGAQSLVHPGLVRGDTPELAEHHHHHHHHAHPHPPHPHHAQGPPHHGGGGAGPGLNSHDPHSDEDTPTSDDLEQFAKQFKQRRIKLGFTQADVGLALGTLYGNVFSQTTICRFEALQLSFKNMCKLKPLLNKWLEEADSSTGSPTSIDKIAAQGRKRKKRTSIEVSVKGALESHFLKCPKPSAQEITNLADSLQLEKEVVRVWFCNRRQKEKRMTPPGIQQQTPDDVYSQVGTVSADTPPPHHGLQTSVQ

COc1ccc(NC(=O)COc2ccc(C(=O)Nc3cccc(F)c3)c3ccccc23)cc1
pIC50 [1]: 3.79

CCOC(=O)CNC(=O)COc1ccc(C(=O)Nc2cccc(F)c2)c2ccccc12
pIC50 [1]: < 3.52

NC(=O)COc1ccc(C(=O)Nc2cccc(F)c2)c2ccccc12
pIC50 [1]: 3.57

COc1ccc(NC(=O)COc2ccc(C(=O)Nc3cccc(F)c3)c3ccccc23)cc1OC
pIC50 [1]: 3.33

O=C(COc1ccc(C(=O)Nc2cccc(F)c2)c2ccccc12)Nc1cccc(F)c1
pIC50 [1]: < 3.52

CC(C)CNC(=O)COc1ccc(C(=O)Nc2cccc(F)c2)c2ccccc12
pIC50 [1]: 3.53

O=C(Nc1cccc(F)c1)c1ccc(OCC(=O)N2CCOCC2)c2ccccc12
pIC50 [1]: < 3.52

O=C(COc1ccc(C(=O)Nc2cccc(F)c2)c2ccccc12)Nc1ccc(O)cc1
pIC50 [2]: 3.91
pIC50 [1]: 4.19
pIC50 [3]: 3.86

O=C(COc1ccc(C(=O)Nc2cccc(F)c2)c2ccccc12)NC1CC1
pIC50 [2]: 3.09
pIC50 [1]: 3.76
pIC50 [3]: < 2.00

C#CCNC(=O)COc1ccc(C(=O)Nc2cccc(F)c2)c2ccccc12
pIC50 [1]: 3.48

O=C(O)CNC(=O)COc1ccc(C(=O)Nc2cccc(F)c2)c2ccccc12
pIC50 [1]: < 3.52

O=C(COc1ccc(C(=O)Nc2cccc(F)c2)c2ccccc12)NCCOCc1ccccc1
pIC50 [1]: < 3.52

O=C(COc1ccc(C(=O)Nc2cccc(F)c2)c2ccccc12)Nc1ccc(F)cc1
pIC50 [1]: 3.53

CNC(=O)COc1ccc(C(=O)Nc2cccc(F)c2)c2ccccc12
pIC50 [1]: < 3.52

CCNC(=O)COc1ccc(C(=O)Nc2cccc(F)c2)c2ccccc12
pIC50 [1]: 3.70

COc1cc(CNC(=O)COc2ccc(C(=O)Nc3cccc(F)c3)c3ccccc23)cc(OC)c1
pIC50 [1]: < 3.52

CC(C)(C)NC(=O)COc1ccc(C(=O)Nc2cccc(F)c2)c2ccccc12
pIC50 [1]: < 3.52

O=C(COc1ccc(C(=O)Nc2cccc(F)c2)c2ccccc12)Nc1ccccc1F
pIC50 [1]: 3.36

O=C(COc1ccc(C(=O)Nc2cccc(F)c2)c2ccccc12)Nc1cccc(O)c1
pIC50 [2]: 3.85
pIC50 [1]: 4.07
pIC50 [3]: 3.83

O=C(COc1ccc(C(=O)Nc2cccc(F)c2)c2ccccc12)NCCO
pIC50 [1]: < 3.52

CC(C)NC(=O)COc1ccc(C(=O)Nc2cccc(F)c2)c2ccccc12
pIC50 [1]: 3.57

COc1cc(NC(=O)COc2ccc(C(=O)Nc3cccc(F)c3)c3ccccc23)cc(OC)c1
pIC50 [1]: < 3.52

COc1ccccc1NC(=O)COc1ccc(C(=O)Nc2cccc(F)c2)c2ccccc12
pIC50 [1]: 3.14

COc1ccc(OC)c(NC(=O)COc2ccc(C(=O)Nc3cccc(F)c3)c3ccccc23)c1
pIC50 [1]: < 3.52

NNC(=O)COc1ccc(C(=O)Nc2cccc(F)c2)c2ccccc12
pIC50 [1]: < 3.52

O=C(COc1ccc(C(=O)Nc2cccc(F)c2)c2ccccc12)NCC(F)(F)F
pIC50 [2]: 3.79
pIC50 [1]: 3.95
pIC50 [3]: 3.69

O=C(COc1ccc(C(=O)Nc2cccc(F)c2)c2ccccc12)Nc1ccccc1
pIC50 [1]: 3.60

CN(C)CCNC(=O)COc1ccc(C(=O)Nc2cccc(F)c2)c2ccccc12
pIC50 [1]: < 3.52

CCCNC(=O)COc1ccc(C(=O)Nc2cccc(F)c2)c2ccccc12
pIC50 [1]: 3.56

CN(C)C(=O)COc1ccc(C(=O)Nc2cccc(F)c2)c2ccccc12
pIC50 [1]: < 3.52

COc1cccc(NC(=O)COc2ccc(C(=O)Nc3cccc(F)c3)c3ccccc23)c1
pIC50 [1]: 3.24

Cc1ccc(NC(=O)COc2ccc(C(=O)Nc3cccc(F)c3)c3ccccc23)c(C)c1
pIC50 [1]: < 3.52
